Experimental data pooled from the literature.
Each line is one published result; the experiments were not run side by side.
Organism: Pseudomonas aeruginosa
Observed: microbial growth

| SMILES | technique | strain | time | MIC |
| --- | --- | --- | --- | --- |
| CN(C)[C@@H]1C(O)=C(C(N)=O)C(=O)[C@@]2(O)C(O)=C3C(=O)c4c(cc5ccc(-c6ccccc6)cc5c4O)C[C@H]3C[C@@H]12 | broth dilution | ATCC27853 |  | 32 µg/mL |
| CCCCC(=O)N1C(=O)/C(=C(/C)O)C(=O)C1CC(C)C (stereo not shown) |  | PA01 |  | > 200 µg/mL |
| Clc1ccc(Cn2c(-c3ccc(Cl)cc3)nc3ccccc32)cc1 | broth dilution | ATCC27853 |  | 256 µg/mL |
| CO[C@H]1/C=C/O[C@@]2(C)Oc3c(C)c(O)c4c(O)c(c(/C=N/N5CCN(C)CC5)c(O)c4c3C2=O)NC(=O)/C(C)=C\C=C\[C@H](C)[C@H](O)[C@@H](C)[C@@H](O)[C@@H](C)[C@H](OC(C)=O)[C@@H]1C |  | ATCC27853 |  | 16 µg/mL |
| CCCc1nc(Cl)c2c(c1O)C(=O)C1=C(O)[C@]3(O)C(=O)C(C(N)=O)=C(O)[C@@H](N(C)C)[C@@H]3C[C@@H]1C2.Cl | broth dilution | ATCC27853 |  | > 32 µg/mL |
| C/C(O)=C1\C(=O)C(CC(C)C)N(C(=O)CCCCCc2ccccc2)C1=O (stereo not shown) |  | PA01 |  | > 200 µg/mL |
| CCCCCCC#Cc1cncc(-c2nnc(SCc3ccc(Cl)cc3)n2C)c1 |  |  |  | ≥ 20 µg/mL |
| CC(C)Oc1c(NC(=O)c2ccc(NC(=O)[C@H](CC(N)=O)NC(=O)c3ccc(NC(=O)c4ccc([N+](=O)[O-])cc4)cc3)cc2)ccc(C(=O)Nc2ccc(C(=O)O)c(F)c2)c1O |  | PA14 |  | > 64 µg/mL |
| COc1ncc(O)c2c1C[C@H]1C[C@H]3[C@H](N(C)C)C(O)=C(C(N)=O)C(=O)[C@@]3(O)C(O)=C1C2=O.Cl.Cl | broth dilution | ATCC27853 |  | > 32 µg/mL |
| Cc1ccc(C)n1-c1ccc(C(=O)NNC=O)cc1 | broth dilution | ATCC10145 | 18 h | 125 µg/mL |
| Clc1ccccc1NCc1ccc(Oc2ccccn2)cc1 |  |  |  | > 25 µg/mL |
| Cc1ccc(C)n1-c1ccc(-c2nnc(-c3ccc(O)cc3)[nH]2)cc1 | broth dilution | ATCC10145 | 18 h | 250 µg/mL |
| Cc1cc(C(=O)Nc2ccc(C(=O)N[C@@H](CC(N)=O)C(=O)Nc3ccc(C(=O)Nc4ccc(C(=O)Nc5ccc(C(=O)O)cc5)c(O)c4OC(C)C)cc3)cc2)ccc1C#N |  | PA14 |  | 4 µg/mL |
| O=C(CCCCCC[P+](c1ccccc1)(c1ccccc1)c1ccccc1)Nc1ccc(O)c(O)c1.[Br-] | broth dilution | ATCC27853 | 18 h | > 32 µg/mL |
| O=C(O)c1cn(C2CC2)c2cc(N3CCNCC3)c(F)cc2c1=O | broth dilution |  | 24 h | 9.43 µM |
| NC1CCCCc2c1[nH]c1ccc(Br)cc21 (stereo not shown) | broth dilution | PAO1 | 18 h | 128 µg/mL |
| CCCCCC(=O)Oc1c(C)c(O)c(C(=O)/C=C/c2ccccc2)c(OC)c1C | broth dilution | ATCC27853 |  | 5000 µg/mL |
| CC(C)Oc1c(NC(=O)c2ccc(NC(=O)[C@H](CC(N)=O)NC(=O)c3ccc(NC(=O)c4ccc(C#N)cc4)cc3)cc2)ccc(C(=O)Nc2ccncc2)c1O |  | PA14 |  | > 64 µg/mL |
| [H]/N=C(/N)N[C@H]1[C@H](O)[C@@H](O)[C@H](O[C@@H]2O[C@@H](C)[C@](O)(C=O)[C@H]2O[C@@H]2O[C@@H](CO)[C@H](O)[C@@H](O)[C@@H]2NC)[C@@H](N/C(N)=N\[H])[C@@H]1O | broth dilution | PAO1 |  | 64 µg/mL |

| SMILES | technique | strain | time | MIC |
| --- | --- | --- | --- | --- |
| CN(C)C1CN(Cc2ccc3cc4c(c(O)c3c2)C(=O)C2=C(O)[C@]3(O)C(=O)C(C(N)=O)=C(O)[C@@H](N(C)C)[C@@H]3C[C@@H]2C4)C1 | broth dilution | ATCC27853 |  | 32 µg/mL |
| CC(C)Oc1c(NC(=O)c2ccc(NC(=O)[C@H](CC(N)=O)NC(=O)c3ccc(NC(=O)c4ccc(C#N)cc4)cc3)cc2)ccc(C(=O)NC2CCNCC2)c1O |  | PA14 |  | > 64 µg/mL |
| CCCCCCC#Cc1cncc(-c2nnc(SCc3ccc([N+](=O)[O-])o3)n2C2CC2)c1 |  |  |  | ≥ 20 µg/mL |
| O=c1c(O)c(-c2ccc(O)c(O)c2)oc2cc(O)cc(O)c12 | broth dilution | PAO1 |  | 256 µg/mL |
| Cc1ccc(NCc2ccc(Oc3ccccn3)cc2)cc1 |  |  |  | > 50 µg/mL |
| O=[N+]([O-])c1ccc(-c2nc3ccccc3n2Cc2ccccc2)cc1 | broth dilution | ATCC27853 |  | 128 µg/mL |
| O=C1NN=C(N=Cc2ccccc2)C1=NNn1c(-c2ccccc2)nc2ccccc2c1=O | broth dilution |  | 24 h | 114 µM |
| O=C(CCCCCCCC[P+](c1ccccc1)(c1ccccc1)c1ccccc1)Nc1cc(O)c(O)c(O)c1.[Br-] | broth dilution | ATCC27853 | 18 h | > 32 µg/mL |
| CC(C)C1NC(=O)C(C(=O)NC(C(=O)NC2C(=O)N3C2SC(C)(C)C3C(=O)O)c2ccccc2)=C1O (stereo not shown) |  |  |  | 50 µg/mL |
| CCCCCCCCCCCC(=O)Oc1c(C)c(O)c(C(=O)/C=C/c2ccccc2)c(OC)c1C | broth dilution | ATCC27853 |  | 5000 µg/mL |
| CC(C)Oc1c(NC(=O)c2ccc(NC(=O)[C@H](CC(N)=O)NC(=O)c3ccc(CCNC(=O)c4ccc(C#N)cc4)cc3)cc2)ccc(C(=O)Nc2ccc(C(=O)O)cc2)c1O |  | PA14 |  | > 64 µg/mL |
| CN(C)[C@@H]1C(O)=C(C(N)=O)C(=O)[C@@]2(O)C(O)=C3C(=O)c4c(O)c(N)nc(F)c4C[C@H]3C[C@@H]12.Cl.Cl | broth dilution | ATCC27853 |  | 4 µg/mL |
| C[C@@H](O)[C@H]1C(=O)N2C(C(=O)O)=C(S[C@@H]3CN[C@H](C(=O)N(C)C)C3)[C@H](C)[C@H]12 | broth dilution | ATCC27853 |  | 0.25 µg/mL |
| CC1(C)SC2C(NC(=O)C(NC(=O)C3=C(O)C(c4ccccc4)NC3=O)c3ccccc3)C(=O)N2C1C(=O)O (stereo not shown) |  |  |  | 50 µg/mL |
| CC(C)Oc1c(NC(=O)c2ccc(NC(=O)[C@H](CC(N)=O)NC(=O)c3ccc(NC(=O)c4cccc(N)c4)cc3)cc2)ccc(C(=O)Nc2ccc(C(=O)O)cc2)c1O |  | PA14 |  | > 64 µg/mL |
| CC1(C)S[C@@H]2[C@H](NC(=O)C(C(=O)O)c3ccccc3)C(=O)N2[C@H]1C(=O)O (stereo partly shown) | broth dilution | CMCC10104 |  | > 200 µM |
| CC(C)Oc1c(NC(=O)c2ccc(NC(=O)[C@H](CC(N)=O)NC(=O)c3ccc(NC(=O)c4ccc(C#N)cc4)cc3)cc2)ccc(C(=O)Nc2cc(C(=O)O)n(C)c2)c1O |  | PA14 |  | > 64 µg/mL |
| CCCc1nc(N(C)C)c2c(c1O)C(=O)C1=C(O)[C@]3(O)C(=O)C(C(N)=O)=C(O)[C@@H](N(C)C)[C@@H]3C[C@@H]1C2.Cl.Cl | broth dilution | ATCC27853 |  | > 32 µg/mL |
